Results: article PMC9418647 (European Journal of Drug Metabolism and Pharmacokinetics, 2022)

What was measured:
[1] = cited from earlier work
[2] = cited from earlier work; remark: listed apart in the source
[3] = biological target: T1, OATP1B1 (Homo sapiens, UniProt Q9Y6L6); assay: Uptake assay for OATP1B1 inhibition in HEK-OATP1B1 cells; format: in vitro ADME
T1 sequence (Q9Y6L6 1-691): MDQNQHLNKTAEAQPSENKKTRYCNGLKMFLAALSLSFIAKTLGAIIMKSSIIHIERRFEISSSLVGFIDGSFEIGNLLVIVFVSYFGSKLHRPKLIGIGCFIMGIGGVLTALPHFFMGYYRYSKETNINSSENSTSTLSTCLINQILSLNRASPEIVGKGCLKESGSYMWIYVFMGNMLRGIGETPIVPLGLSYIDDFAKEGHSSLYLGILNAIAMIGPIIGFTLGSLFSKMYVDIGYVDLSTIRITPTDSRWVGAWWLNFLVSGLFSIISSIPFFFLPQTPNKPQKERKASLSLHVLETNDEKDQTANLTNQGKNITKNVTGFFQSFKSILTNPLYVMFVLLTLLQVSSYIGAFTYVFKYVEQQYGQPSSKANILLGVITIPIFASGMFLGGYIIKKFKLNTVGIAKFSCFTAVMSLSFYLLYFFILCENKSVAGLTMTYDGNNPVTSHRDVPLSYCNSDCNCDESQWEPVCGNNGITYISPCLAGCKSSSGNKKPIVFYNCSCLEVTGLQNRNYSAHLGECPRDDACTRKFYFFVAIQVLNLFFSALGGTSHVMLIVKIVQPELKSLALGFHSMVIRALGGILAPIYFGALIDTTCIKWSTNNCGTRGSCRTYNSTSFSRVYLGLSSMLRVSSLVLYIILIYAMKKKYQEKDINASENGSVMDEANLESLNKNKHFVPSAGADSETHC
Method in brief: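 OATP1B1 uptake measured across a test-compound concentration range. IC50 reported as greater than the top concentration if inhibition stayed below 50%, and that concentration was then used in the calculation. AUC ratio estimated by the basic static model, assuming substrate clearance runs solely via the transporter.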

[4] = Clinical study: safety and tolerability; format: in vivo, human
Method in brief: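 Healthy men given finerenone 40 mg once daily for 10 days, with rosuvastatin. Supine BP, HR and 12-lead ECG recorded after 15 min rest, pre-dose and up to 24 h post-dose. Haematology and chemistry including serum electrolytes taken pre-dose and at 24 and 48 h, except after separated dosing. Adverse events elicited with non-leading questions through follow-up.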

[5] = finerenone 20 mg; cited from earlier work
[6] = biological target: T2, OATP1B3 (Homo sapiens, UniProt Q9NPD5); assay: Uptake assay for OATP1B3 inhibition in HEK-OATP1B3 cells; format: in vitro ADME
T2 sequence (Q9NPD5 1-702): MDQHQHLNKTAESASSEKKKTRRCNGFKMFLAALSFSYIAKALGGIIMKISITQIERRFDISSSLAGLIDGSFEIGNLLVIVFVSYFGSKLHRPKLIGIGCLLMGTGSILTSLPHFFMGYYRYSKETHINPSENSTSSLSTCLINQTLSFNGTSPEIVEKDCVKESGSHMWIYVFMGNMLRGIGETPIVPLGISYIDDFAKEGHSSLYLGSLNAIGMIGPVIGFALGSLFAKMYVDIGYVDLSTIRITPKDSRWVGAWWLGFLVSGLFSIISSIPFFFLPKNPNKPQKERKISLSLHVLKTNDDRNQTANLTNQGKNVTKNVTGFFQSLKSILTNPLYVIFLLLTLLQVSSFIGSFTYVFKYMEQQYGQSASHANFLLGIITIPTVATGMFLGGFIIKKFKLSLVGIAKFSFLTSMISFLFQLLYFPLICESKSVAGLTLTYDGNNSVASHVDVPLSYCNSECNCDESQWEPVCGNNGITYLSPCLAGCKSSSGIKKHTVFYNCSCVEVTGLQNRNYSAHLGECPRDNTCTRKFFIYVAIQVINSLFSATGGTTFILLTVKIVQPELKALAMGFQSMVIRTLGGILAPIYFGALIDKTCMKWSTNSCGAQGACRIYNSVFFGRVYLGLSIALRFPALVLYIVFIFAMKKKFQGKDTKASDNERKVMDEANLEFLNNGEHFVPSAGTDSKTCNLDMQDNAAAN
Method in brief: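 Transporter-mediated transport measured across a test-compound concentration range. Where inhibition stayed below 50% at the top concentration, IC50 was reported as greater than the highest tested concentration.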

Question: With `Cc1ccc(C)c(OCCCC(C)(C)C(=O)O)c1` [gemfibrozil] as the compound, how does the “increase of rosuvastatin AUC” value [1] read?
Answer: Its value is 1.88 fold.

Question: What about the “increase of rosuvastatin Cmax” value [1] of the same compound?
Answer: Its value is 2.21 fold.

Question: What does the source list for `CCOc1ncc(C)c2c1[C@H](c1ccc(C#N)cc1OC)C(C(N)=O)=C(C)N2` [Finerenone, finerenone]?
Answer: absolute bioavailability [2]: 43.5%; administered dose excreted in feces [2]: approximately 20%; administered dose excreted in urine [2]: About 80%; dose excreted unchanged in feces [2]: < 0.2%; dose excreted unchanged in urine [2]: < 1%; share of metabolic clearance by CYP3A4 ([2]; remainder attributable to CYP2C8): about 90%; IC50 [3]: 3.2 µM; predicted AUC ratio (AUCR), inhibition of OATP1B1 ([3]; basic model R = 1 + [I]inlet,max,u (or Cmax,u)/IC50): 1.182; changes in potassium levels ([4]; finerenone 40 mg): no relevant changes in potassium levels; serious or severe adverse events ([4]; finerenone 40 mg alone or with rosuvastatin): no serious or severe AEs; tolerability ([4]; repeated doses of finerenone 40 mg once daily, healthy male volunteers): well tolerated; effect on repaglinide (CYP2C8 and OATP substrate) [5]: no effect; IC50 [6]: > 10 µM

Question: With `CC1=NN(c2ccc(C)c(C)c2)C(=O)/C1=N\Nc1cccc(-c2cccc(C(=O)O)c2)c1O` [eltrombopag] as the compound, how does the “rosuvastatin AUC ratio” value [1] read?
Answer: The value was 1.55.

Question: And the “rosuvastatin Cmax ratio” value [1]?
Answer: The value was 2.03.

Question: With `CC(C)c1nc(N(C)S(C)(=O)=O)nc(-c2ccc(F)cc2)c1/C=C/[C@@H](O)C[C@@H](O)CC(=O)O` [Rosuvastatin, rosuvastatin] as the compound, how does the “Tmax (expected)” value [1] read?
Answer: Its value is “approximately 5 h”.

Question: For `CO[C@H]1/C=C/O[C@@]2(C)Oc3c(C)c(O)c4c(O)c(c(/C=N/N5CCN(C)CC5)c(O)c4c3C2=O)NC(=O)/C(C)=C\C=C\[C@H](C)[C@H](O)[C@@H](C)[C@@H](O)[C@@H](C)[C@H](OC(C)=O)[C@@H]1C` [rifampicin], which “CP-I AUC ratio” value [1] is on record?
Answer: Its value is 4.0.

Question: And the “CP-III AUC ratio” value [1]?
Answer: The value was 3.3.

Question: What about the “rosuvastatin AUC ratio” value [1] of the same compound?
Answer: Its value is 5.0.
